The values below come from ChEMBL document CHEMBL3621200, “Toward the discovery of dual HCMV-VZV inhibitors: Synthesis, structure activity relationship analysis, and cytotoxicity studies of long chained 2-uracil-3-yl-N-(4-phenoxyphenyl)acetamides” (Bioorg Med Chem, 2015).

Structures are written as SMILES. Calls of active or inactive are those of the source. The rule behind the calls is not given here.

As a reminder, the EC50 is the midpoint of the concentration-response curve. Usually CC50 stands for the concentration giving 50% cytotoxicity.

Data set [1] relates to Human betaherpesvirus 5. In words: Antiviral activity against human cytomegalovirus Davis infected in HEL cells assessed as reduction in viral plaque formation. Format: functional, organism-based. Conditions: Human betaherpesvirus 5, Davis. The procedure, abridged:
(§1)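 Confluent HEL fibroblasts were infected with 100 PFU of HCMV in the presence of varying compound concentrations. Plaques were counted once plaque formation was complete in untreated infected controls.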

For data set [2], the system named is Human betaherpesvirus 5. In words: Antiviral activity against human cytomegalovirus AD169 infected in HEL cells assessed as reduction in viral plaque formation. Format: functional, organism-based. Conditions: Human betaherpesvirus 5, AD169, HEL. The method in brief: as §1
For a further data set, the system named is Human alphaherpesvirus 1. Kind of data set: Antiviral activity against HSV1 KOS. It counts as functional, organism-based. The procedure, abridged:
(§2)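 Confluent cell monolayers in 96-well plates were inoculated with 100 CCID50 of virus together with varying compound concentrations. Cytopathicity was scored once it reached completion in untreated infected controls.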

Data set [3] can be described thus: Cytotoxicity against human cytomegalovirus infected HEL cells assessed as alteration of cell morphology incubated for 3 days by microscopy. Conditions: HEL cells infected with human cytomegalovirus. Format: cell-based. The procedure, abridged: (§3)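 Cytotoxicity was given as the minimum cytotoxic concentration (MCC): the compound concentration causing a microscopically detectable change in HEL cell morphology.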

For the next data set, the system named is Influenza A virus. In words: Antiviral activity against Influenza A virus H1N1. It counts as functional, organism-based. The method in brief: (§4)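 Confluent cell monolayers (HEL, Vero, HeLa or MDCK) in 96-well plates were infected with 100 CCID50 of virus in the presence of varying compound concentrations. Cytopathicity was scored once it reached completion in untreated infected controls.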

The subject of data set [4] is Human immunodeficiency virus 1. Kind of data set: Antiviral activity against HIV1 3B infected in human CEM cells assessed as reduction in virus- induced cytopathicity incubated for 4 to 5 days by microscopy based virus syncytium formation assay. Format: functional, organism-based. Conditions: CCRF-CEM. The method in brief:
(§5)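 CEM cells at ~3 × 10^5 cells/mL, infected with 100 CCID50 of HIV per mL in the presence of compound dilutions. Incubated 4–5 days at 37 °C in humidified CO2. Syncytium (giant cell) formation scored by microscopy.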

The next data set relates to Influenza B virus. In words: Antiviral activity against Influenza B virus. Format: functional, organism-based. The method in brief: as §4
In data set [5] the test system is Mammalian orthoreovirus 1. Kind of data set: Antiviral activity against Reovirus 1. Format: functional.
In a further data set the test system is HEL. Kind of data set: Cytotoxicity against human cytomegalovirus infected HEL cells assessed as cell growth inhibition incubated for 3 days by coulter counter method. Conditions: 72 h. It counts as cell-based. The procedure, abridged:
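HEL cells were seeded at 5 × 10^3 cells/well and left to adhere and proliferate for 24 h, then compound-containing medium was added. After 3 days at 37 °C, cells were counted with a Coulter counter.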

A further data set concerns Sindbis virus. In words: Antiviral activity against Sindbis virus. Format: functional, organism-based.
The test system of data set [6] is Vesicular stomatitis virus. Kind of data set: Antiviral activity against Vesicular stomatitis virus. It counts as functional, organism-based. The method in brief:
as §4

The subject of data set [7] is Human immunodeficiency virus 2. Kind of data set: Antiviral activity against HIV2 ROD infected in human CEM cells assessed as reduction in virus- induced cytopathicity incubated for 4 to 5 days by microscopy based virus syncytium formation assay. Format: functional, organism-based. Conditions: ISOLATE ROD, CCRF-CEM. The procedure, abridged:
as §5
(In general: Damage to the host cells serves as the signal in cytopathic effect assays.)

In another data set the test system is Punta Toro virus. In words: Antiviral activity against Punta Toro virus. It counts as functional, organism-based.
Data set [8] can be described thus: Cytotoxicity against Varicella zoster virus infected HEL cells assessed as alteration of cell morphology incubated for 3 days by microscopy. Format: cell-based. Conditions: human, HEL cells infected with Varicella zoster virus. The procedure, abridged: as §3
The next data set deals with Vaccinia virus. Kind of data set: Antiviral activity against Vaccinia virus Lederle. Format: functional, organism-based. Conditions: Orthopoxvirus vaccinia. The method in brief:
as §4

Another data set concerns Influenza A virus H3N2. In words: Antiviral activity against Influenza A virus H3N2. It counts as functional, organism-based. The procedure, abridged: as §4
Another data set relates to Human respirovirus 3. Kind of data set: Antiviral activity against Parainfluenza 3 virus. It counts as functional, organism-based.
The test system of data set [9] is Human herpesvirus 2 strain G. In words: Antiviral activity against HSV2 G Lyons. It counts as functional, organism-based.
Another data set has as its system Coxsackievirus B4. In words: Antiviral activity against Human coxsackievirus B4. Format: functional, organism-based.
The test system of another data set is Human alphaherpesvirus 2. In words: Antiviral activity against HSV2 Lyons. It counts as functional, organism-based. The procedure, abridged:
as §2

For the next data set, the system named is Feline coronavirus. In words: Antiviral activity against Feline coronavirus. Format: functional, organism-based.

Turning to `O=C(Cn1c(=O)ccn(CCCCCOc2ccc(-c3ccccc3)cc2)c1=O)Nc1ccc(Oc2ccccc2)cc1`, the half-maximal effective concentration (EC50) came to 1.04 µM in the data set with Human betaherpesvirus 5 [1] and 0.51 µM in the data set with Human betaherpesvirus 5 [2]. Further, the inhibition entry (in the data set on Human alphaherpesvirus 1; in the data set on Influenza A virus; in [4]; with Influenza B virus; in data set [5]; with Sindbis virus) was “inactive” in each case. The inhibition entry (in [6]; in data set [7]; in the data set on Punta Toro virus; with Vaccinia virus; with Influenza A virus H3N2; in the data set on Human respirovirus 3) was “inactive” throughout. Moreover, the inhibition entry (in data set [9]; with Coxsackievirus B4; with Human alphaherpesvirus 2; with Feline coronavirus) was “inactive” each time. Also, the MCC at 72 h in [3] was found to be 20 µM; in data set [8], 100 µM. The CC50 with HEL turned out to be 2.8 µM.

As for `O=C(Cn1c(=O)ccn(CCCCCOc2cccc(Br)c2)c1=O)Nc1ccc(Oc2ccccc2)cc1`, the EC50 with Human betaherpesvirus 5 [1] was 3.1 µM; in the data set with Human betaherpesvirus 5 [2], 2 µM. The inhibition entry (in the data set with Human alphaherpesvirus 1; in the data set with Influenza A virus; in data set [4]; with Influenza B virus; in data set [5]; in the data set on Sindbis virus) was “inactive” throughout. Further, the inhibition result (in data set [6]; in [7]; in the data set with Punta Toro virus; in the data set with Vaccinia virus; in the data set on Influenza A virus H3N2; in the data set on Human respirovirus 3) was “inactive” in each case. Further, the inhibition result (in data set [9]; with Coxsackievirus B4; with Human alphaherpesvirus 2; in the data set on Feline coronavirus) was “inactive” each time. The MCC at 72 h in [3] is not below 100 µM; in data set [8] it was more than 100 µM. Further, in the data set on HEL, the CC50 turned out to be 6.3 µM.

On to `Nc1nc(O)c2ncn(COC(CO)CO)c2n1` [GANCICLOVIR], for which, in data set [3], the MCC at 72 h was more than 350 µM. For the same molecule, the CC50 with HEL was not below 319 µM.

As for `O=C(Cn1c(=O)ccn(CCCCCCc2ccccc2)c1=O)Nc1ccc(Oc2ccccc2)cc1`, the EC50 in the data set with Human betaherpesvirus 5 [1] and in the data set on Human betaherpesvirus 5 [2] was more than 20 µM throughout. Also, the inhibition entry (in the data set with Human alphaherpesvirus 1; in the data set with Influenza A virus; in data set [4]; in the data set on Influenza B virus; in data set [5]; with Sindbis virus) was “inactive” each time. The inhibition entry (in [6]; in data set [7]; in the data set on Punta Toro virus; in the data set on Vaccinia virus; with Influenza A virus H3N2; in the data set on Human respirovirus 3) was “inactive” each time. The inhibition entry (in data set [9]; in the data set with Coxsackievirus B4; in the data set on Human alphaherpesvirus 2; in the data set with Feline coronavirus) was “inactive” in each case. The MCC at 72 h is 100 µM in [3] and more than 100 µM in data set [8].

For the molecule `O=C(Cn1c(=O)c(I)cn(CCCCCOc2ccc(Br)cc2)c1=O)Nc1ccc(Oc2ccccc2)cc1`, the 50% effective concentration (EC50) in the data set with Human betaherpesvirus 5 [1] and in the data set on Human betaherpesvirus 5 [2] was more than 20 µM each time. Besides, the inhibition result (with Human alphaherpesvirus 1; in the data set on Influenza A virus; in [4]; in the data set on Influenza B virus; in data set [5]; with Sindbis virus) was “inactive” each time. Moreover, the inhibition result (in data set [6]; in data set [7]; in the data set on Punta Toro virus; in the data set with Vaccinia virus; with Influenza A virus H3N2; with Human respirovirus 3) was “inactive” in each case. In addition, the inhibition entry (in data set [9]; in the data set with Coxsackievirus B4; in the data set on Human alphaherpesvirus 2; with Feline coronavirus) was “inactive” throughout. Besides, the MCC at 72 h in [3] is 100 µM; in [8], more than 100 µM.

Turning to `O=C(Cn1c(=O)ccn(CCCCCOc2ccc(Br)cc2)c1=O)Nc1ccc(OCc2ccccc2)cc1`, the EC50 in the data set on Human betaherpesvirus 5 [1] is 4 µM; in the data set with Human betaherpesvirus 5 [2] it was more than 20 µM. Further, the inhibition entry (with Human alphaherpesvirus 1; with Influenza A virus; in [4]; in the data set with Influenza B virus; in [5]; in the data set with Sindbis virus) was “inactive” throughout. Moreover, the inhibition entry (in data set [6]; in data set [7]; with Punta Toro virus; in the data set on Vaccinia virus; with Influenza A virus H3N2; with Human respirovirus 3) was “inactive” in each case. In addition, the inhibition result (in data set [9]; in the data set on Coxsackievirus B4; in the data set with Human alphaherpesvirus 2; with Feline coronavirus) was “inactive” throughout. Also, the MCC at 72 h in [3] and in [8] was not below 20 µM in each case.

Turning to `Nc1ccn(C[C@@H](CO)OCP(=O)(O)O)c(=O)n1` [CIDOFOVIR], in the data set on Human betaherpesvirus 5 [1], the EC50 worked out at 0.84 µM. In addition, in data set [3], the MCC at 72 h is more than 300 µM. In the data set on HEL, the CC50 was not below 208 µM.

For the molecule `O=C(Cn1c(=O)ccn(CCCCCOc2ccc(Br)cc2)c1=O)Nc1ccccc1`, the EC50 with Human betaherpesvirus 5 [1] and with Human betaherpesvirus 5 [2] was more than 4 µM each time. In addition, the inhibition entry (with Human alphaherpesvirus 1; in the data set on Influenza A virus; in data set [4]; in the data set on Influenza B virus; in data set [5]; in the data set with Sindbis virus) was “inactive” throughout. The inhibition entry (in data set [6]; in [7]; in the data set with Punta Toro virus; with Vaccinia virus; with Influenza A virus H3N2; with Human respirovirus 3) was “inactive” in each case. For the same molecule, the inhibition result (in data set [9]; in the data set with Coxsackievirus B4; in the data set with Human alphaherpesvirus 2; in the data set with Feline coronavirus) was “inactive” in each case. The MCC at 72 h in [3] is 20 µM; in data set [8] it was not below 20 µM.

`O=C(Cn1c(=O)ccn(Cc2ccc(Oc3ccc(Br)cc3)cc2)c1=O)Nc1ccc(Oc2ccccc2)cc1`: the EC50 in the data set on Human betaherpesvirus 5 [1] and in the data set on Human betaherpesvirus 5 [2] was more than 0.8 µM each time. For the same molecule, the inhibition entry (in the data set with Human alphaherpesvirus 1; in the data set with Influenza A virus; in data set [4]; with Influenza B virus; in [5]; in the data set on Sindbis virus) was “inactive” throughout. Besides, the inhibition entry (in data set [6]; in [7]; in the data set with Punta Toro virus; in the data set with Vaccinia virus; with Influenza A virus H3N2; in the data set on Human respirovirus 3) was “inactive” in each case. The inhibition result (in [9]; with Coxsackievirus B4; in the data set with Human alphaherpesvirus 2; in the data set with Feline coronavirus) was “inactive” each time. The MCC at 72 h in data set [3] came out at 4 µM; in data set [8] it was 20 µM.

Take `O=C(Cn1c(=O)ccn(COCCOCc2ccc(Br)cc2)c1=O)Nc1ccc(Oc2ccccc2)cc1`: the EC50 with Human betaherpesvirus 5 [1] and with Human betaherpesvirus 5 [2] was more than 20 µM each time. Besides, the inhibition entry (in the data set on Human alphaherpesvirus 1; in the data set on Influenza A virus; in [4]; in the data set with Influenza B virus; in data set [5]; with Sindbis virus) was “inactive” throughout. In addition, the inhibition result (in [6]; in [7]; in the data set with Punta Toro virus; with Vaccinia virus; in the data set on Influenza A virus H3N2; in the data set on Human respirovirus 3) was “inactive” in each case. Besides, the inhibition entry (in data set [9]; with Coxsackievirus B4; in the data set with Human alphaherpesvirus 2; in the data set with Feline coronavirus) was “inactive” throughout. Besides, the MCC at 72 h in [3] was 100 µM; in data set [8] it was more than 100 µM.
